In ChEMBL document CHEMBL1150309, “Design, synthesis, and biological evaluation of thiophene analogues of chalcones” (Bioorg Med Chem, 2008):

What was measured:
FM3A = assay: Antiproliferative activity against mouse FM3A cells after 2 days; type: functional, cell-based; details: 48 h
In short: (§1)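 Cells suspended at 300,000–500,000 cells/mL of culture medium and mixed 1:1 with dilutions of compound. Incubated 2 days at 37 °C, then cell number counted with a Coulter counter. IC50 is the concentration giving 50% inhibition of proliferation. Values are means from dose–response curves of at least three independent experiments.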

K562 [1] = assay: Cell cycle arrest in human K562 cells assessed as accumulation at S phase at 1.5 uM after 24 hrs by flow cytometry; type: functional
[2] = Inhibition of bovine brain tubulin polymerization for 20 mins; set-up: species or system Bos taurus
In short: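 Bovine brain tubulin (10 µM) preincubated with varying compound concentrations in glutamate buffer at 30 °C, then cooled to 0 °C. GTP added and mixtures warmed to 30 °C in cuvettes while assembly was followed by turbidity. IC50 is the concentration that halves the extent of assembly after 20 min.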

CCRF-CEM = assay: Antiproliferative activity against human CEM cells after 2 days; type: functional, cell-based; details: 48 h; in short: as §1
Bos taurus = species: Bos taurus; assay: Displacement of [3H]colchicine from bovine brain tubulin at 1 uM
In short: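 Bovine brain tubulin (1 µM) incubated with compound at 1 µM and [³H]colchicine at 5 µM. Result is reported as percent inhibition of colchicine binding.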

L1210 = assay: Antiproliferative activity against mouse L1210 cells after 2 days; type: functional, cell-based; details: L1210, 48 h; in short: as §1
K562 [3] = assay: Cell cycle arrest in human K562 cells assessed as accumulation at G2/M phase at 1.5 uM after 24 hrs by flow cytometry; type: functional
HeLa = assay: Antiproliferative activity against human HeLa cells after 2 days; type: functional, cell-based; details: 48 h; in short: as §1
MOLT-4 = assay: Antiproliferative activity against human MOLT4 cells after 2 days; type: functional, cell-based; details: MOLT-4, 48 h; in short: as §1
K562 [4] = assay: Cell cycle arrest in human K562 cells assessed as accumulation at G0/G1 phase at 1.5 uM after 24 hrs by flow cytometry; type: functional
K562 [5] = assay: Cell cycle arrest in human K562 cells assessed as accumulation at G2/M phase at 4.0 uM after 24 hrs by flow cytometry; type: functional
K562 [6] = assay: Cell cycle arrest in human K562 cells assessed as accumulation at G0/G1 phase at 4.0 uM after 24 hrs by flow cytometry; type: functional
K562 [7] = assay: Cell cycle arrest in human K562 cells assessed as accumulation at S phase at 4.0 uM after 24 hrs by flow cytometry; type: functional
K562 [8] = assay: Cell cycle arrest in human K562 cells assessed as accumulation at G0/G1 phase at 1.0 uM after 24 hrs by flow cytometry; type: functional
K562 [9] = assay: Cell cycle arrest in human K562 cells assessed as accumulation at G2/M phase at 1.0 uM after 24 hrs by flow cytometry; type: functional
K562 [10] = assay: Cell cycle arrest in human K562 cells assessed as accumulation at S phase at 1.0 uM after 24 hrs by flow cytometry; type: functional
K562 [11] = assay: Cell cycle arrest in human K562 cells assessed as accumulation at S phase at 2.2 uM after 24 hrs by flow cytometry; type: functional
K562 [12] = assay: Cell cycle arrest in human K562 cells assessed as accumulation at G2/M phase at 2.2 uM after 24 hrs by flow cytometry; type: functional
K562 [13] = assay: Cell cycle arrest in human K562 cells assessed as accumulation at G0/G1 phase at 2.2 uM after 24 hrs by flow cytometry; type: functional
K562 [14] = assay: Cell cycle arrest in human K562 cells assessed as accumulation at G2/M phase at 1.4 uM after 24 hrs by flow cytometry; type: functional
K562 [15] = assay: Cell cycle arrest in human K562 cells assessed as accumulation at S phase at 1.4 uM after 24 hrs by flow cytometry; type: functional
K562 [16] = assay: Cell cycle arrest in human K562 cells assessed as accumulation at G0/G1 phase at 1.4 uM after 24 hrs by flow cytometry; type: functional
K562 [17] = assay: Cell cycle arrest in human K562 cells assessed as accumulation at G0/G1 phase at 2.1uM after 24 hrs by flow cytometry; type: functional
K562 [18] = assay: Cell cycle arrest in human K562 cells assessed as accumulation at G2/M phase at 2.1 uM after 24 hrs by flow cytometry; type: functional
K562 [19] = assay: Cell cycle arrest in human K562 cells assessed as accumulation at S phase at 2.1uM after 24 hrs by flow cytometry; type: functional
K562 [20] = assay: Cell cycle arrest in human K562 cells assessed as accumulation at S phase at 1.7 uM after 24 hrs by flow cytometry; type: functional
K562 [21] = assay: Cell cycle arrest in human K562 cells assessed as accumulation at G2/M phase at 1.7 uM after 24 hrs by flow cytometry; type: functional
K562 [22] = assay: Cell cycle arrest in human K562 cells assessed as accumulation at G0/G1 phase at 1.7 uM after 24 hrs by flow cytometry; type: functional
K562 [23] = assay: Cell cycle arrest in human K562 cells assessed as accumulation at S phase at 1.3 uM after 24 hrs by flow cytometry; type: functional
K562 [24] = assay: Cell cycle arrest in human K562 cells assessed as accumulation at G0/G1phase at 1.3 uM after 24 hrs by flow cytometry; type: functional
K562 [25] = assay: Cell cycle arrest in human K562 cells assessed as accumulation at G2/M phase at 1.3 uM after 24 hrs by flow cytometry; type: functional

Structure (SMILES)	IC50 (FM3A)	IC50 [2]	IC50 (CCRF-CEM)	inhibition (Bos taurus)	IC50 (L1210)	IC50 (HeLa)	IC50 (MOLT-4)	further results
COc1ccccc1-c1ccc(C(=O)c2cc(OC)c(OC)c(OC)c2)s1	440 nM	1300 nM	370 nM	74%	510 nM	160 nM	180 nM	Activity (K562 [1]): 31%; Activity (K562 [3]): 62%; Activity (K562 [4]): 12%
COc1cc(C(=O)/C=C/c2ccc(F)cc2)cc(OC)c1OC	> 10000 nM		> 10000 nM		> 10000 nM	> 10000 nM	> 10000 nM	
COc1cc(C(=O)c2ccc(-c3ccsc3)s2)cc(OC)c1OC	1800 nM		1300 nM		1300 nM	1100 nM	370 nM	
COc1cc(C(=O)c2ccc(-c3ccccc3C)s2)cc(OC)c1OC	2100 nM	1700 nM	1200 nM	49%	2200 nM	1600 nM	600 nM	Activity (K562 [5]): 85%; Activity (K562 [6]): 15%; Activity (K562 [7]): 23%
COc1cc(C(=O)c2ccc(-c3ccccc3F)s2)cc(OC)c1OC	870 nM	2000 nM	480 nM	66%	520 nM	1400 nM	330 nM	Activity (K562 [8]): 8%; Activity (K562 [9]): 81%; Activity (K562 [10]): 11%
COc1cc(C(=O)c2ccc(-c3ccc(F)cc3)s2)cc(OC)c1OC	1100 nM	1100 nM	560 nM	66%	590 nM	300 nM	400 nM	Activity (K562 [11]): 31%; Activity (K562 [12]): 21%; Activity (K562 [13]): 48%
COc1cccc(/C=C/C(=O)c2cc(OC)c(OC)c(OC)c2)c1	11000 nM		2200 nM		4300 nM	3700 nM	3100 nM	
COc1ccccc1/C=C/C(=O)c1cc(OC)c(OC)c(OC)c1	7900 nM		1800 nM		2100 nM	1400 nM	1900 nM	
COc1cc(C(=O)c2ccc(-c3ccc(Cl)cc3)s2)cc(OC)c1OC	4600 nM		2300 nM		2200 nM	1500 nM	1300 nM	
COc1cc(C(=O)c2ccc(-c3cccc(F)c3)s2)cc(OC)c1OC	5600 nM		2100 nM		2400 nM	1700 nM	1200 nM	
COc1cc(C(=O)c2ccc(-c3ccc(C)cc3)s2)cc(OC)c1OC	470 nM	800 nM	360 nM	74%	490 nM	410 nM	380 nM	Activity (K562 [14]): 85%; Activity (K562 [15]): 7%; Activity (K562 [16]): 8%
COc1ccc(-c2ccc(C(=O)c3cc(OC)c(OC)c(OC)c3)s2)cc1OC	960 nM	3000 nM	540 nM	28%	520 nM	500 nM	380 nM	Activity (K562 [17]): 16%; Activity (K562 [18]): 57%; Activity (K562 [19]): 27%
COc1cccc(-c2ccc(C(=O)c3cc(OC)c(OC)c(OC)c3)s2)c1	2400 nM		2000 nM		2500 nM	1400 nM	1800 nM	
COc1cc(C(=O)c2ccc(-c3cccc([N+](=O)[O-])c3)s2)cc(OC)c1OC	2400 nM		1800 nM		2100 nM	1400 nM	1700 nM	
COc1ccc(-c2ccc(C(=O)c3cc(OC)c(OC)c(OC)c3)s2)cc1	2400 nM		2200 nM		2300 nM	1000 nM	460 nM	
COc1ccc(/C=C\c2cc(OC)c(OC)c(OC)c2)cc1O [COMBRETASTATIN A4]		1400 nM						
COc1cc(C(=O)/C=C/c2ccc(Cl)cc2)cc(OC)c1OC	> 10000 nM		> 10000 nM		> 10000 nM	> 10000 nM	> 10000 nM	
COc1cc(C(=O)c2ccc(-c3ccc([N+](=O)[O-])cc3)s2)cc(OC)c1OC	> 10000 nM		> 10000 nM		> 10000 nM	> 10000 nM	> 10000 nM	
COc1cc(C(=O)/C=C/c2ccccc2)cc(OC)c1OC	> 10000 nM		> 10000 nM		> 10000 nM	> 10000 nM	> 10000 nM	
COc1cc(C(=O)c2ccc(-c3cccs3)s2)cc(OC)c1OC	460 nM	800 nM	430 nM	82%	530 nM	470 nM	300 nM	Activity (K562 [20]): 17%; Activity (K562 [21]): 75%; Activity (K562 [22]): 8%
COc1ccc(/C=C/C(=O)c2cc(OC)c(OC)c(OC)c2)cc1OC	10000 nM		1900 nM		8100 nM	2000 nM	3100 nM	
COc1cc(C(=O)c2ccc(-c3ccccc3Cl)s2)cc(OC)c1OC	1700 nM		490 nM		750 nM	1600 nM	1000 nM	
COc1cc(C(=O)c2ccc(-c3ccccc3)s2)cc(OC)c1OC	460 nM	1500 nM	480 nM	74%	560 nM	310 nM	400 nM	Activity (K562 [23]): 48%; Activity (K562 [24]): 34%; Activity (K562 [25]): 18%
COc1ccc(/C=C/C(=O)c2cc(OC)c(OC)c(OC)c2)cc1	8400 nM		1500 nM		2800 nM	1300 nM	1400 nM	
